Results on 13 molecules are retold here after ChEMBL document CHEMBL1149246, “Discovery of bicyclic thymidine analogues as selective and high-affinity inhibitors of Mycobacterium tuberculosis thymidine monophosphate kinase” (J Med Chem, 2004).

Series [1] is described as follows: Selectivity index, Ki for human TMPK/Ki for Mycobacterium tuberculosis TMPK.
In series [2] the target is T1, Thymidylate kinase (Homo sapiens, UniProt P23919).
T1 sequence (P23919 whole entry): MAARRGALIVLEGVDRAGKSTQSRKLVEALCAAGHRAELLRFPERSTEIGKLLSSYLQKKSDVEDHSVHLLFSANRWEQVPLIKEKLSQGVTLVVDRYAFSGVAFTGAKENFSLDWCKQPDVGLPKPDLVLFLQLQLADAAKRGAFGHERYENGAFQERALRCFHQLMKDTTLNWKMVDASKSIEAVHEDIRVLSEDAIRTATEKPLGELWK
Briefly: (§1) Inhibition of human TMPK by coupled spectrophotometric assay. Summed up:
(§2)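 Thymidylate kinase activity (M. tuberculosis or human enzyme) measured by coupled spectrophotometric assay at 334 nm, following NADH consumption. Medium: 50 mM Tris-HCl pH 7.4, 50 mM KCl, 2 mM MgCl2, 0.2 mM NADH, 1 mM phosphoenol pyruvate, 2 units each lactate dehydrogenase, pyruvate kinase and nucleoside diphosphate kinase. ATP fixed at 0.5 mM, dTMP at 0.05 mM; analogue 0.1–2.5 mM.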

Series [3] addresses T2, Thymidylate kinase (Mycobacterium tuberculosis, UniProt P9WKE1).
T2 sequence (P9WKE1 whole entry): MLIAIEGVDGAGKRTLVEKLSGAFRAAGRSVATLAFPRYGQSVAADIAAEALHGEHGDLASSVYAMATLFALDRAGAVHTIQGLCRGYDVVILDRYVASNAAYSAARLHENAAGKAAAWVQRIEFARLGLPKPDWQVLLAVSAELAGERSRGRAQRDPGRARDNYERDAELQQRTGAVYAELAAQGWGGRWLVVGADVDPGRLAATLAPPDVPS
The series is described as follows: Inhibition of Mycobacterium tuberculosis TMPK by coupled spectrophotometric assay.

Series [4] addresses T3, Thymidylate kinase (Homo sapiens) (UniProt P23919).
T3 sequence (whole entry): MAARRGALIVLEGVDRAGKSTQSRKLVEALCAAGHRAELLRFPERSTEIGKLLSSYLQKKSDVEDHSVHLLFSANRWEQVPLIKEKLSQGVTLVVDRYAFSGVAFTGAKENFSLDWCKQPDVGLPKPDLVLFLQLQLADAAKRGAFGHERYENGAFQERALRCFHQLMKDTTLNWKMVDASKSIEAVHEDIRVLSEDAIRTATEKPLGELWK
Briefly: Inhibition of human TMPK at 2 mM by coupled spectrophotometric assay. Summed up: as §2

The target in series [5] is T4, Thymidylate kinase (Mycobacterium tuberculosis) (UniProt P9WKE1).
T4 sequence (whole entry): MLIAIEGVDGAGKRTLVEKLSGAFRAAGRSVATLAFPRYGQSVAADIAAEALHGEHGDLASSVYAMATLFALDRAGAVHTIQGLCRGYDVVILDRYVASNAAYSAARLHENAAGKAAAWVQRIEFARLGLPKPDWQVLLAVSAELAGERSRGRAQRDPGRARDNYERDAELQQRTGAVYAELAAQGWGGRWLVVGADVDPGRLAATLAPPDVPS
Briefly: Inhibition of Mycobacterium tuberculosis TMPK at 1 mM by coupled spectrophotometric assay. The gist of the method: as §2

Compound in series [6]: Cc1cn([C@H]2C[C@H](O)[C@@H](COP(=O)(O)O)O2)c(=O)[nH]c1=O
Described as §1. Summed up:
as §2

Active and inactive are the calls of the source. The calls are words filed in the database; no cut-off is given here.

The term Ki denotes a measure of affinity in units of concentration, obtained from inhibition or displacement. A low value points to higher affinity. As a reminder, the Km is the substrate concentration at which the rate is half of its maximum.

For `Cc1cn([C@H]2C[C@H](CN)[C@@H](CO)O2)c(=O)[nH]c1=O`, the Ratio Ki in series [1] came to 3.9. The molecule further displayed a Ki on Thymidylate kinase [2] of 220 µM.

Regarding `Cc1cn([C@@H]2O[C@H](CF)[C@@H](CN=[N+]=[N-])[C@H]2F)c(=O)[nH]c1=O`, at Thymidylate kinase [3], the Ki amounted to 80 µM. That is a double-digit micromolar value.

On to `Cc1cn([C@@H]2O[C@H](CO)[C@@H](CN=[N+]=[N-])[C@H]2F)c(=O)[nH]c1=O`, for which the Ki on Thymidylate kinase [3] turned out to be 165 µM. Compared with the last molecule, the Ki is about 2.1-fold higher.

In series [1], `Cc1cn([C@H]2C[C@H](O)[C@@H](COP(=O)(O)O)O2)c(=O)[nH]c1=O` had a Selectivity index of 1.1.

`Cc1cn([C@@H]2C[C@H](CN=[N+]=[N-])[C@@H](CO)O2)c(=O)[nH]c1=O`: the Ki at Thymidylate kinase [3] is 29 µM. In addition, the outcome in series [4] was inactive.

Regarding `Cc1cn([C@@H]2O[C@H](CO)[C@@H](CN)[C@H]2F)c(=O)[nH]c1=O`, the result in series [5] was inactive.

Molecule `Cc1cn([C@@H]2O[C@H](CO)[C@@H](CN)[C@H]2Cl)c(=O)[nH]c1=O` registered a Ki at Thymidylate kinase [3] of 390 µM.

Molecule `Cc1cn([C@@H]2O[C@H](CO)[C@@H](CN=[N+]=[N-])[C@H]2Cl)c(=O)[nH]c1=O` yielded a Ki on Thymidylate kinase [3] of 180 µM.

Consider `Cc1cn([C@@H]2O[C@H](CO)[C@H]3CNC(=S)O[C@H]32)c(=O)[nH]c1=O`, for which the figures for the Ki on Thymidylate kinase [3] and at Thymidylate kinase [2] were 3.5 µM and 700 µM, respectively. Also, in series [1], the Ratio Ki was 200.

As to `Cc1cn([C@H]2C[C@H](CN=[N+]=N)[C@@H](CO)O2)c(=O)[nH]c1=O`, the Ki on Thymidylate kinase [3] stood at 40 µM; on Thymidylate kinase [2], 1040 µM. Also, in series [1], the Ratio Ki amounted to 26.

As to `Cc1cn([C@@H]2O[C@H](CO)[C@H]3CNC(=O)O[C@H]32)c(=O)[nH]c1=O`, the inhibitory constant (Ki) at Thymidylate kinase [3] worked out at 13.5 µM; on Thymidylate kinase [2], 1100 µM. Besides, the Ratio Ki in series [1] worked out at 81.5.

`Cc1cn([C@H]2C[C@H](O)[C@@H](CO)O2)c(=O)[nH]c1=O` [DOXRIBTIMINE] showed a Ki on Thymidylate kinase [2] of 180 µM.

B1: Thymidylate kinase (Homo sapiens), P23919 (protein)
chain: MAARRGALIVLEGVDRAGKSTQSRKLVEALCAAGHRAELLRFPERSTEIGKLLSSYLQKKSDVEDHSVHLLFSANRWEQVPLIKEKLSQGVTLVVDRYAFSGVAFTGAKENFSLDWCKQPDVGLPKPDLVLFLQLQLADAAKRGAFGHERYENGAFQERALRCFHQLMKDTTLNWKMVDASKSIEAVHEDIRVLSEDAIRTATEKPLGELWK
For B1, the Km in series [6] was determined as 5 µM.
